What was measured:
[1] = Inhibition of DNA-PK isolated from human HeLa cell extract assessed as reduction in p53 Ser15 phosphorylation by chemiluminescence assay; type: cell-free
HeLa [2] = experiment: Potentiation of ionizing radiation-induced cytotoxicity in human HeLa cells assessed as dose modification ratio at 0.1 uM pretreated 1 hr before 2 Gy ionizing radiation by Giemsa staining relative untreated control; type: functional
Procedure, shortened: (§1)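 HeLa cells seeded in six-well dishes and left overnight at 37 °C/5% CO2. Compound or vehicle given 1 h before a single 2 Gy X-ray dose, then incubated overnight. Medium replaced without compound and cells grown 6-8 days. Colonies Giemsa-stained and counted automatically. DMR is % survival at 2 Gy without compound divided by % survival at 2 Gy with compound.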

HeLa [3] = experiment: Potentiation of ionizing radiation-induced cytotoxicity in human HeLa cells assessed as dose modification ratio at 0.5 uM pretreated 1 hr before 2 Gy ionizing radiation by Giemsa staining relative untreated control; type: functional; procedure, shortened: as §1

Row | SMILES | IC50 [1] [µM] | Ratio (HeLa [2]) | Ratio (HeLa [3])
1 | O=c1cc(N2CCOCC2)oc2c1ccc1ccccc12 | 0.23 | – | –
2 | O=C(CN1CCN(c2ccccn2)CC1)Nc1ccc(-c2cccn3c(=O)cc(N4CCOCC4)nc23)c2sc3ccccc3c12 | 0.175 | – | 3.9
3 | O=C(CN1CCN(CCOCCO)CC1)Nc1ccc(-c2cccn3c(=O)cc(N4CCOCC4)nc23)c2sc3ccccc3c12 | 0.051 | 1 | 8.3
4 | O=C(CCN1CCOCC1)Nc1ccc(-c2cccn3c(=O)cc(N4CCOCC4)nc23)c2sc3ccccc3c12 | 0.086 | 6.2 | 6.2
5 | O=C(CCNCC1CCCO1)Nc1ccc(-c2cccn3c(=O)cc(N4CCOCC4)nc23)c2sc3ccccc3c12 (stereo not drawn) | 0.077 | 4.3 | 4.3
6 | NCC(=O)Nc1ccc(-c2cccc3c(=O)cc(N4CCOCC4)[nH]c23)c2sc3ccccc3c12 | 0.198 | – | 2.6
7 | O=C(CN1CCOCC1)Nc1ccc(-c2cccc3c(=O)cc(N4CCOCC4)[nH]c23)c2sc3ccccc3c12 | 0.06 | – | 3.1
8 | O=C(CN1CCNCC1)Nc1ccc(-c2cccc3c(=O)cc(N4CCOCC4)[nH]c23)c2sc3ccccc3c12 | 0.133 | – | 2.2
9 | CCN1CCN(CC(=O)Nc2ccc(-c3cccc4c(=O)cc(N5CCOCC5)[nH]c34)c3sc4ccccc4c23)CC1 | 0.061 | – | 3.4
10 | O=C(CNCCCN1CCOCC1)Nc1ccc(-c2cccc3c(=O)cc(N4CCOCC4)[nH]c23)c2sc3ccccc3c12 | 0.064 | – | 4
11 | O=C(CCN1CCOCC1)Nc1ccc(-c2cccc3c(=O)cc(N4CCOCC4)[nH]c23)c2sc3ccccc3c12 | 0.179 | – | 2.8
12 | O=C(CCN1CCCCC1)Nc1ccc(-c2cccc3c(=O)cc(N4CCOCC4)[nH]c23)c2sc3ccccc3c12 | 0.051 | – | 2.9
13 | O=C(CCNCC1CCCO1)Nc1ccc(-c2cccc3c(=O)cc(N4CCOCC4)[nH]c23)c2sc3ccccc3c12 (stereo not drawn) | 0.102 | – | 2.1
14 | O=C(CCN1CCCCCC1)Nc1ccc(-c2cccc3c(=O)cc(N4CCOCC4)[nH]c23)c2sc3ccccc3c12 | 0.141 | – | 2.2
15 | O=C(CN1CCOCC1)Nc1ccc(-c2cccn3c(=O)cc(N4CCOCC4)nc23)c2oc3ccccc3c12 | 0.059 | 1.4 | 2.3
16 | O=C(CCN1CCOCC1)Nc1ccc(-c2cccn3c(=O)cc(N4CCOCC4)nc23)c2oc3ccccc3c12 | 0.077 | 1.3 | 6.3
17 | C[C@@H]1CN(CCC(=O)Nc2ccc(-c3cccn4c(=O)cc(N5CCOCC5)nc34)c3oc4ccccc4c23)C[C@H](C)O1 | 0.07 | 0.9 | 4.1
18 | O=C(CCNCC1CCCO1)Nc1ccc(-c2cccn3c(=O)cc(N4CCOCC4)nc23)c2oc3ccccc3c12 (stereo not drawn) | 0.075 | 1.3 | 7.4
19 | O=C(CN1CCOCC1)Nc1ccc(-c2cccc3c(=O)cc(N4CCOCC4)[nH]c23)c2oc3ccccc3c12 | 0.112 | 1.1 | 1.6
20 | COCCN1CCN(CC(=O)Nc2ccc(-c3cccc4c(=O)cc(N5CCOCC5)[nH]c34)c3oc4ccccc4c23)CC1 | 0.068 | 1.1 | 1.4
21 | CN1CCN(CC(=O)Nc2ccc(-c3cccc4c(=O)cc(N5CCOCC5)[nH]c34)c3oc4ccccc4c23)CC1 | 0.116 | 1.2 | 1.6
22 | CCN1CCN(CC(=O)Nc2ccc(-c3cccc4c(=O)cc(N5CCOCC5)[nH]c34)c3oc4ccccc4c23)CC1 | 0.077 | 1.2 | 3.6
23 | CC(C)NC(=O)CN1CCN(CC(=O)Nc2ccc(-c3cccc4c(=O)cc(N5CCOCC5)[nH]c34)c3oc4ccccc4c23)CC1 | 0.055 | 1.4 | 1.6
24 | O=C(CCN1CCCCC1)Nc1ccc(-c2cccc3c(=O)cc(N4CCOCC4)[nH]c23)c2oc3ccccc3c12 | 0.314 | 1 | 1.1
25 | C[C@@H]1CN(CCC(=O)Nc2ccc(-c3cccc4c(=O)cc(N5CCOCC5)[nH]c34)c3oc4ccccc4c23)C[C@H](C)O1 | 0.151 | 0.8 | 0.9
26 | O=c1cc(N2CCOCC2)nc2c3ccccc3ccn12 | 0.28 | – | –

These reach a lower IC50 [1]. Values come first.

Row | IC50 [1] [µM] | SMILES | Ratio (HeLa [2]) | Ratio (HeLa [3])
27 | 0.043 | CN1CCN(CC(=O)Nc2ccc(-c3cccc4c(=O)cc(N5CCOCC5)[nH]c34)c3sc4ccccc4c23)CC1 | – | 2.5
28 | 0.039 | O=C(CN1CCN(CCO)CC1)Nc1ccc(-c2cccc3c(=O)cc(N4CCOCC4)[nH]c23)c2oc3ccccc3c12 | 1.3 | 1.5
29 | 0.037 | C[C@@H]1CN(CC(=O)Nc2ccc(-c3cccc4c(=O)cc(N5CCOCC5)[nH]c34)c3oc4ccccc4c23)C[C@H](C)O1 | 1.1 | 1.6
30 | 0.036 | CC(C)NC(=O)CN1CCN(CC(=O)Nc2ccc(-c3cccn4c(=O)cc(N5CCOCC5)nc34)c3oc4ccccc4c23)CC1 | 1.7 | 13
31 | 0.033 | COCCN1CCN(CC(=O)Nc2ccc(-c3cccc4c(=O)cc(N5CCOCC5)[nH]c34)c3sc4ccccc4c23)CC1 | 1.2 | 8.2
32 | 0.032 | CC(=O)N1CCN(CCC(=O)Nc2ccc(-c3cccn4c(=O)cc(N5CCOCC5)nc34)c3sc4ccccc4c23)CC1 | 2.1 | 2.1
33 | 0.03 | CN1CCN(CC(=O)Nc2ccc(-c3cccn4c(=O)cc(N5CCOCC5)nc34)c3oc4ccccc4c23)CC1 | 1.1 | 4.3
34 | 0.029 | O=C(CN(CCO)CCO)Nc1ccc(-c2cccn3c(=O)cc(N4CCOCC4)nc23)c2sc3ccccc3c12 | 1.1 | 3.8
35 | 0.029 | O=C(CCNCCCN1CCOCC1)Nc1ccc(-c2cccn3c(=O)cc(N4CCOCC4)nc23)c2sc3ccccc3c12 | 1.7 | 1.7
36 | 0.029 | CCN1CCN(CC(=O)Nc2ccc(-c3cccn4c(=O)cc(N5CCOCC5)nc34)c3oc4ccccc4c23)CC1 | 1.1 | 6.4
37 | 0.028 | O=C(CCN1CCCCC1)Nc1ccc(-c2cccn3c(=O)cc(N4CCOCC4)nc23)c2sc3ccccc3c12 | 14.3 | 14.3
38 | 0.027 | C[C@@H]1CN(CCC(=O)Nc2ccc(-c3cccn4c(=O)cc(N5CCOCC5)nc34)c3sc4ccccc4c23)C[C@H](C)O1 | 4.6 | 4.6
39 | 0.025 | O=C(CN1CCNCC1)Nc1ccc(-c2cccn3c(=O)cc(N4CCOCC4)nc23)c2sc3ccccc3c12 | 1.5 | 6.2
40 | 0.025 | CC(C)NC(=O)CN1CCN(CC(=O)Nc2ccc(-c3cccn4c(=O)cc(N5CCOCC5)nc34)c3sc4ccccc4c23)CC1 | – | 7.3
41 | 0.024 | CN1CCN(CC(=O)Nc2ccc(-c3cccn4c(=O)cc(N5CCOCC5)nc34)c3sc4ccccc4c23)CC1 | 2.4 | 9.2
42 | 0.022 | COCCN1CCN(CC(=O)Nc2ccc(-c3cccn4c(=O)cc(N5CCOCC5)nc34)c3sc4ccccc4c23)CC1 | 4 | 14.4
43 | 0.021 | CC(=O)N1CCN(CCC(=O)Nc2ccc(-c3cccc4c(=O)cc(N5CCOCC5)[nH]c34)c3sc4ccccc4c23)CC1 | – | 2.6
44 | 0.021 | O=C(CCN1CCCCC1)Nc1ccc(-c2cccn3c(=O)cc(N4CCOCC4)nc23)c2oc3ccccc3c12 | 2.5 | 1
45 | 0.019 | O=C(CN1CCN(CCO)CC1)Nc1ccc(-c2cccn3c(=O)cc(N4CCOCC4)nc23)c2sc3ccccc3c12 | 1.4 | 13.6
46 | 0.019 | O=C(CN1CCN(c2ccccn2)CC1)Nc1ccc(-c2cccc3c(=O)cc(N4CCOCC4)[nH]c23)c2sc3ccccc3c12 | – | 5.8
47 | 0.018 | CCN1CCN(CC(=O)Nc2ccc(-c3cccn4c(=O)cc(N5CCOCC5)nc34)c3sc4ccccc4c23)CC1 | 1.4 | 7.7
48 | 0.018 | O=C(CN1CCN(CCO)CC1)Nc1ccc(-c2cccc3c(=O)cc(N4CCOCC4)[nH]c23)c2sc3ccccc3c12 | – | 2.1
49 | 0.017 | O=C(CN1CCN(CCO)CC1)Nc1ccc(-c2cccn3c(=O)cc(N4CCOCC4)nc23)c2oc3ccccc3c12 | 1.3 | 5.8
50 | 0.015 | C[C@@H]1CN(CC(=O)Nc2ccc(-c3cccn4c(=O)cc(N5CCOCC5)nc34)c3oc4ccccc4c23)C[C@H](C)O1 | 1 | 3
51 | 0.014 | C[C@@H]1CN(CCC(=O)Nc2ccc(-c3cccc4c(=O)cc(N5CCOCC5)[nH]c34)c3sc4ccccc4c23)C[C@H](C)O1 | – | 2.2
52 | 0.012 | COc1ccc(CNCCC(=O)Nc2ccc(-c3cccn4c(=O)cc(N5CCOCC5)nc34)c3sc4ccccc4c23)cc1 | 6.7 | 6.7
53 | 0.008 | O=C(CN1CCOCC1)Nc1ccc(-c2cccn3c(=O)cc(N4CCOCC4)nc23)c2sc3ccccc3c12 | 3.5 | 9.9
54 | 0.007 | C[C@@H]1CN(CC(=O)Nc2ccc(-c3cccn4c(=O)cc(N5CCOCC5)nc34)c3sc4ccccc4c23)C[C@H](C)O1 | – | 15.1
55 | 0.006 | CCN1CCN(CC(=O)Nc2ccc(-c3cccc4c(=O)cc(N5CCOCC5)oc34)c3sc4ccccc4c23)CC1 | 3.2 | –

— ChEMBL document CHEMBL1629444, “DNA-dependent protein kinase (DNA-PK) inhibitors. Synthesis and biological activity of quinolin-4-one and pyridopyrimidin-4-one surrogates for the chromen-4-one chemotype” (J Med Chem, 2010)
